The source of these data is ChEMBL document CHEMBL4020830, “Design, Synthesis, and Evaluation of a Novel Series of Indole Sulfonamide Peroxisome Proliferator Activated Receptor (PPAR) α/γ/δ Triple Activators: Discovery of Lanifibranor, a New Antifibrotic Clinical Candidate” (J Med Chem, 2018).

For series [1], the target named is T1, Peroxisome proliferator-activated receptor gamma (Homo sapiens, UniProt P37231).
T1 sequence (P37231 whole entry): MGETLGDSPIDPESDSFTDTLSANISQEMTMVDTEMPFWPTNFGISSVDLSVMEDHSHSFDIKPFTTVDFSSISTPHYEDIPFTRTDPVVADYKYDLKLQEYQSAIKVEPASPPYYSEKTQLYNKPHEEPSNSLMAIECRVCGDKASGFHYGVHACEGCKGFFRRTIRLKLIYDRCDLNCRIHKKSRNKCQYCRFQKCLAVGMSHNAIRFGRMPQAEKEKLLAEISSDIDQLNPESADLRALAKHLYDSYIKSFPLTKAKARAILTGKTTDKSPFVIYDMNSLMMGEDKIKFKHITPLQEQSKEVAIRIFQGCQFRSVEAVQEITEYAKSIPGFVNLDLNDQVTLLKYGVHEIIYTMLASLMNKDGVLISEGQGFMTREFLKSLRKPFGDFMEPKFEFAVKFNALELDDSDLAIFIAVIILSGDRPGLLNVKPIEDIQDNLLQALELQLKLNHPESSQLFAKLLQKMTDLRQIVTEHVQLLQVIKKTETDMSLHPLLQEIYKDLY
Put plainly: Transactivation of recombinant GST-tagged PPARgamma (unknown origin) expressed in Escherichia coli assessed as N-terminal biotin-labeled LCOR (39 to 63 residues) co-activator recruitment by TR-FRET assay.

Series [2] has as its system Rattus norvegicus. Put plainly: Toxicity in Sprague-Dawley rat assessed as effect on heart weight at 100 to 1000 mg/kg for 6 weeks. Type of series: organism-based. To be noted: in vivo, 1008 h. In short, it runs like this: (§1)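 Sprague-Dawley rats were treated at 100 and 1000 mg/kg. Hematocrit and plasma volume were measured after 4 weeks and heart weight after 6 weeks. Analysis was one-way ANOVA with Dunnett's test versus control.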

The target of series [3] is T2, Peroxisome proliferator-activated receptor alpha (Mus musculus) (UniProt P23204).
T2 sequence (whole entry): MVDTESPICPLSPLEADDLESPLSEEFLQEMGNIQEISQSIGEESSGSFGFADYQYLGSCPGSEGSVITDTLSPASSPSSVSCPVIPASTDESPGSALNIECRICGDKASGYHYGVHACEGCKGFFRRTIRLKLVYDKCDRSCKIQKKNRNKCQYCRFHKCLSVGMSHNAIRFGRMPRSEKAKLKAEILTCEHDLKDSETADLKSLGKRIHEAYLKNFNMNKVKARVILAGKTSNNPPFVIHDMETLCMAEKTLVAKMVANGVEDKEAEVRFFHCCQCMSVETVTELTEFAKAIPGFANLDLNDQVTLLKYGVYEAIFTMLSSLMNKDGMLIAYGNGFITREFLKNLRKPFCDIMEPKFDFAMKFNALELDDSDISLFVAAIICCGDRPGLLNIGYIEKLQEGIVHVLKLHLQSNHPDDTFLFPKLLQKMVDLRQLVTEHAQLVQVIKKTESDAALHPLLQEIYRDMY
Put plainly: Transactivation of mouse GAL4-fused PPARalpha LBD expressed in African green monkey COS7 cells co-expressing 5Gal4 pGL3 TK Luc after overnight incubation by luciferase reporter gene assay relative to fenofibric acid. The series is classed as cell-based. An outline of the steps:
(§2)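 Cell-based Gal-4 transactivation assay in COS-7 cells transfected with PPARα, PPARδ or PPARγ ligand-binding domain. EC50 and Emax were derived, with Emax as maximum activation in percent of control. EC50s are means of at least two independent experiments performed in triplicate.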
(A reporter such as luciferase makes a cellular process visible.)

Series [4] deals with T1, Peroxisome proliferator-activated receptor gamma.
The target in series [5] is T3, Peroxisome proliferator-activated receptor delta (Mus musculus) (UniProt P35396).
T3 sequence (whole entry): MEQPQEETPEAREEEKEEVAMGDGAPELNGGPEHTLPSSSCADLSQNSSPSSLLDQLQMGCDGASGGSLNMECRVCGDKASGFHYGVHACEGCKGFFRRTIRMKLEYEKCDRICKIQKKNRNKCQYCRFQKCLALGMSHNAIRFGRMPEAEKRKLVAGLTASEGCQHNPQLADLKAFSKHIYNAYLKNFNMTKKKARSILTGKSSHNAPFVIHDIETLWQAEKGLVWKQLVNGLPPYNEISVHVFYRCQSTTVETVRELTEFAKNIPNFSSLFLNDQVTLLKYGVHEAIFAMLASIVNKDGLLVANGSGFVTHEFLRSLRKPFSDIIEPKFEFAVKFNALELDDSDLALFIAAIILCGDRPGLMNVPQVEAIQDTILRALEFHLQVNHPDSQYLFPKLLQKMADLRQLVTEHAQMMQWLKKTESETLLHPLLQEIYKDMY
Put plainly: Transactivation of mouse GAL4-fused PPARdelta LBD expressed in African green monkey COS7 cells co-expressing 5Gal4 pGL3 TK Luc after overnight incubation by luciferase reporter gene assay relative to GW501516. The series is classed as cell-based. In short, it runs like this: as §2

Series [6] has as its system Rattus norvegicus. Put plainly: Toxicity in Sprague-Dawley rat assessed as reduction in hematocrit level at 100 to 1000 mg/kg for 4 weeks. The series is classed as organism-based. Conditions: in vivo, 672 h. An outline of the steps: as §1
For series [7], the target named is T1, Peroxisome proliferator-activated receptor gamma. The source holds these as a separate data set.
In series [8] the test system is Mus musculus. Put plainly: Antidiabetic activity in C57BL/Ks mouse model of diabetic dyslipidemia assessed as decrease in plasma glucose level administered via oral gavage qd for 5 days measured 4 hrs post last dose. Type of series: functional. An outline of the steps:
(§3)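 Homozygous male C57BL/Ks-db (db/db) mice were gavaged once daily at 10 or 30 mg/kg, for 5 or 10 days. Retro-orbital blood was drawn before treatment and 4 h after the last gavage. Glucose and triglycerides were measured in serum. Results are expressed as % variation on the final day versus the control group. Analysis was one-way ANOVA with Dunnett's test.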

Series [9] concerns the target T1, Peroxisome proliferator-activated receptor gamma. The source holds these as a separate data set.
Series [10] deals with Rattus norvegicus. Put plainly: Toxicity in Sprague-Dawley rat assessed as effect on plasma volume at 100 to 1000 mg/kg for 4 weeks by evans blue dye based assay. Type of series: organism-based. Conditions: in vivo, 672 h. An outline of the steps: as §1
For series [11], the system named is Mus musculus. Put plainly: Increase in plasma adiponctin level in C57Bl6/J mouse model of CCl4-induced liver fibrosis at 3 to 30 mg/kg, po qd for 3 weeks. The series is classed as functional, organism-based. An outline of the steps: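 CCl4-induced liver fibrosis mice were dosed orally once daily at 3, 10 or 30 mg/kg for 3 weeks. Controls were CCl4-vehicle, vehicle oil and saline-injected groups. Liver collagen was scored by picrosirius red staining of histological sections. Plasma triglycerides and adiponectin were also measured. Analysis was one-way ANOVA with Dunnett's test.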

Series [12] has as its system Mus musculus. Put plainly: Hypolipidemic activity in C57BL/Ks mouse model of diabetic dyslipidemia assessed as decrease in plasma triglyceride level at 30 mg/kg, po qd administered via gavage for 10 days measured 4 hrs post last dose. The series is classed as functional, organism-based. In short, it runs like this: as §3
Series [13] deals with Mus musculus. Put plainly: Antidiabetic activity in C57BL/Ks mouse model of diabetic dyslipidemia assessed as decrease in plasma glucose level at 30 mg/kg, po qd administered via gavage for 10 days measured 4 hrs post last dose. The series is classed as functional, organism-based. In short, it runs like this: as §3
The test system of series [14] is Mus musculus. Put plainly: Antidiabetic activity in C57BL/Ks mouse model of diabetic dyslipidemia assessed as decrease in plasma glucose level at 10 mg/kg, po qd administered via gavage for 10 days measured 4 hrs post last dose. The series is classed as functional, organism-based. In short, it runs like this:
as §3

Activity calls are given as the source filed them. No cut-off for these calls is given here.

One may read the EC50 as the midpoint of the concentration-response curve. Take `O=C(O)CCCc1cc2cc(Cl)ccc2n1S(=O)(=O)c1ccc2ncsc2c1` [LANIFIBRANOR]: the EC50 in [1] was 0.727 µM; in series [4] it was 4.1 µM; in series [7] it was 3.27 µM; in series [9], 4.11 µM. For the same molecule, the Activity entry is “Non-Toxic” in series [2], “Non-Toxic” in series [6], “Dose-dependent effect” in series [8] and “Non-Toxic” in [10]. The Emax in [3] amounted to 72%; in [5], 131%. Also, the result in series [11] was Active.
With `O=C(O)CCc1cc2cc(Cl)ccc2n1S(=O)(=O)c1ccccc1`, the result in series [12] and in series [13] was Active. For the same molecule, in series [14], the outcome was inactive.
